Assay results published in PMC9082783 (RSC Advances, 2018).
“Also recorded” adds a separate entry of the source. Read-outs that look alike come from different tables or passages of the source.

Legend:
Jack bean urease [1] = molecular target: T1, Jack bean urease (Canavalia ensiformis, UniProt P07374); assay: In vitro urease inhibitory activity; assay type: biochemical
Hemolytic activity = assay type: cell-based; conditions: bovine, erythrocyte (RBC) suspension, pH 7.4
Outline: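 Bovine blood collected in EDTA, diluted in 0.9% NaCl and centrifuged at 1000 × g for 10 min. Erythrocytes were resuspended in PBS pH 7.4. Test compound solution (10 mg/mL stock) was mixed with the RBC suspension and incubated 30 min at room temperature. PBS served as negative control, Triton X-100 as positive control. Triplicate runs; mean ± SEM; % hemolysis calculated by formula.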

Jack bean urease [2] = molecular target: T1, Jack bean urease; assay: Kinetic analysis of urease inhibition; assay type: biochemical
Outline: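 Jack bean urease (5 U/mL enzyme solution) in potassium phosphate buffer (10 mM K2HPO4, 1 mM EDTA, 10 mM LiCl, pH 8.2) at 37 °C. Ammonia read by indophenol method at 625 nm. Initial velocities taken from per-minute readings up to 10 min. Mode from Lineweaver–Burk plots; Ki from secondary plot with linear least-squares fit.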

T1 sequence (P07374 whole entry, looked up): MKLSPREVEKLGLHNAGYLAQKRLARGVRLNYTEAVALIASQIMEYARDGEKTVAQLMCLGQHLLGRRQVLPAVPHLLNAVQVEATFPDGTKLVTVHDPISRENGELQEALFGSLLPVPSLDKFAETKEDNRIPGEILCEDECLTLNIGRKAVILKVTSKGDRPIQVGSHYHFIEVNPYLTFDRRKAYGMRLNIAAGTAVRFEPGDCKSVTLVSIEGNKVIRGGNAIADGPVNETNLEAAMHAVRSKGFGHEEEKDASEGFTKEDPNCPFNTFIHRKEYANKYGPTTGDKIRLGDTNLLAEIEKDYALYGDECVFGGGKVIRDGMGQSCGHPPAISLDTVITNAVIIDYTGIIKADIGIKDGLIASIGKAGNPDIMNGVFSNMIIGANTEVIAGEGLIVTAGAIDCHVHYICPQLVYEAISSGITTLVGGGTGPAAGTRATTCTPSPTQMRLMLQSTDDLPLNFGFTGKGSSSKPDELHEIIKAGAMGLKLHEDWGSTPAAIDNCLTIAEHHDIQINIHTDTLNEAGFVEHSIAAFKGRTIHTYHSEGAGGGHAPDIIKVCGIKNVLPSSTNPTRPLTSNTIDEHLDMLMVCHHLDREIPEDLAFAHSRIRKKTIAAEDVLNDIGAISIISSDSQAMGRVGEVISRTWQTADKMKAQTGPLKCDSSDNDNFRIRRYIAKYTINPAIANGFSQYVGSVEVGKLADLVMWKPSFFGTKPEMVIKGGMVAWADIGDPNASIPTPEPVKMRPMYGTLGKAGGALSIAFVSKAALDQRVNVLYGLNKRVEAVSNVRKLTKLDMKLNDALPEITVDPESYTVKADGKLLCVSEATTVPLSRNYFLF

| IC50 (Jack bean urease [1]) | SMILES | hemolysis at 30 min (Hemolytic activity) | other results |
| --- | --- | --- | --- |
| 0.0523 ± 0.0044 µM | CCOc1ccc(NC(=O)CCCSc2nnc(CCCc3c[nH]c4ccccc34)o2)cc1 [Compound 8a] | 3.16 ± 0.05% | – |
| 0.0542 ± 0.0211 µM | CCc1ccccc1NC(=O)CCCSc1nnc(CCCc2c[nH]c3ccccc23)o1 [Compound 8b] | 2.41 ± 0.03% | – |
| 0.0175 ± 0.0065 µM | CCc1ccc(NC(=O)CCCSc2nnc(CCCc3c[nH]c4ccccc34)o2)cc1 [Compound 8c] | 0.62 ± 0.02% | Ki (Jack bean urease [2]): 0.003 µM; Vmax (ΔA/Min) (Jack bean urease [2]; 8c concentration 0.017 μM): 6.119 × 10^−5 ΔA/Min; Vmax (ΔA/Min) (Jack bean urease [2]; 8c concentration 0.034 μM): 4.599 × 10^−5 ΔA/Min; Inhibition type (Jack bean urease [2]; Lineweaver-Burk plot): non-competitively; also recorded: Non-competitive |
| 0.0717 ± 0.0152 µM | Cc1ccccc1NC(=O)CCCSc1nnc(CCCc2c[nH]c3ccccc23)o1 [Compound 8d] | 5.18 ± 0.03% | – |
| 0.0323 ± 0.0119 µM | Cc1cccc(NC(=O)CCCSc2nnc(CCCc3c[nH]c4ccccc34)o2)c1 [Compound 8e] | 5.92 ± 0.02% | – |
| 0.102 ± 0.0299 µM | Cc1ccc(NC(=O)CCCSc2nnc(CCCc3c[nH]c4ccccc34)o2)cc1 [Compound 8f] | 3.51 ± 0.04% | – |
| 0.2 ± 0.0122 µM | Cc1ccc(NC(=O)CCCSc2nnc(CCCc3c[nH]c4ccccc34)o2)c(C)c1 [Compound 8g, N-(2,4-dimethylphenyl)-4-({5-[3-(1H-indol-3-yl)propyl]-1,3,4-oxadiazol-2-yl}sulfanyl)butanamide] | 1.41 ± 0.01% | – |
| 0.0251 ± 0.0083 µM | Cc1cccc(C)c1NC(=O)CCCSc1nnc(CCCc2c[nH]c3ccccc23)o1 [Compound 8h] | 2.63 ± 0.02% | – |
| 0.124 ± 0.0318 µM | Cc1cc(C)cc(NC(=O)CCCSc2nnc(CCCc3c[nH]c4ccccc34)o2)c1 [Compound 8i] | 7.32 ± 0.03% | – |
| 0.0375 ± 0.0058 µM | CCc1cccc(C)c1NC(=O)CCCSc1nnc(CCCc2c[nH]c3ccccc23)o1 [Compound 8j] | 9.63 ± 0.05% | – |
| – | NC(N)=S [Thiourea, reference compound] | – | IC50 (Jack bean urease [1]; read-out: Urease activity IC50 ± SEM, Jack bean urease 5 U/mL, 100 mM urea, pH 8.2, 30 min at 37 °C, triplicate): 4.75 ± 0.0546 µM |
| – | CC(C)(C)CC(C)(C)c1ccc(OCCO)cc1 [Triton X, reference compound] | 89.11 ± 0.01% | – |
